Data published in ChEMBL document CHEMBL3853270, “Influence of Birch Bark Triterpenes on Keratinocytes and Fibroblasts from Diabetic and Nondiabetic Donors” (2016).
Active and inactive are the calls of the source. The rule behind the calls is not given here.

Assays:
Keratinocyte [1] = test: Effect on cellular connection related gene expression in diabetic adult human primary keratinocytes assessed as CLDN4 mRNA levels at 9.81 uM after 6 hrs by qPCR analysis; type: functional
Keratinocyte [2] = test: Effect on growth factor related gene expression in non-diabetic adult human primary keratinocytes assessed as GDF15 mRNA levels at 9.81 uM after 6 hrs by qPCR analysis; type: functional
How it was run: (§1)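 Primary human keratinocytes (nondiabetic young or adult, diabetic adult donors) were exposed to compound for 6 h, with 0.1% DMSO as solvent control. Total RNA came from 400 000 cells per sample and was assayed on a Fluidigm Biomark high-throughput qPCR chip. Results are fold change vs solvent control, from 2−4 independent experiments on two donors per group, with SD. Groups were compared by one-way ANOVA with Bonferroni post-test.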

Keratinocyte [3] = test: Effect on antiinflammatory related gene expression in non-diabetic adult human primary keratinocytes assessed as NFKBIA mRNA levels at 9.81 uM after 6 hrs by qPCR analysis; type: functional
How it was run: (§2)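 Primary keratinocytes from nondiabetic young and adult and diabetic adult donors; 400 000 cells per sample, 6 h exposure at 1.96 or 9.81 μM. RNA extracted and read on a high-throughput qPCR chip. Results are fold change versus 0.1% DMSO solvent control from 5−7 independent experiments over two donors per group, SD, one-way ANOVA with Bonferroni post-test.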

Fibroblast [4] = test: Effect on pro-inflammatory related gene expression in non-diabetic young human primary fibroblasts assessed as IL6 mRNA levels at 9.81 uM after 6 hrs by qPCR analysis; type: functional
Keratinocyte [5] = test: Effect on pro-inflammatory related gene expression in diabetic adult human primary keratinocytes assessed as IL1B mRNA levels at 1.96 uM after 6 hrs by qPCR analysis; type: functional
Fibroblast [6] = test: Effect on antiinflammatory related gene expression in non-diabetic young human primary fibroblasts assessed as NFKBIA mRNA levels at 9.81 uM after 6 hrs by qPCR analysis; type: functional
How it was run: (§3)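 Primary dermal fibroblasts from one nondiabetic young, one nondiabetic adult and one diabetic adult donor; 320 000 cells per sample, 6 h at 1.96 or 9.81 μM. RNA measured on a high-throughput qPCR chip. Fold change versus 0.1% DMSO control, four independent experiments, SD, one-way ANOVA with Bonferroni post-test.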

Keratinocyte [7] = test: Effect on chemokines related gene expression in diabetic adult human primary keratinocytes assessed as IL8 mRNA levels at 1.96 uM after 6 hrs by qPCR analysis; type: functional
Keratinocyte [8] = test: Effect on pro-inflammatory related gene expression in diabetic adult human primary keratinocytes assessed as TNF mRNA levels at 1.96 uM after 6 hrs by qPCR analysis; type: functional
Keratinocyte [9] = test: Effect on pro-inflammatory related gene expression in diabetic adult human primary keratinocytes assessed as IL6 mRNA levels at 1.96 uM after 6 hrs by qPCR analysis; type: functional
Keratinocyte [10] = test: Effect on AQP3 mRNA expression levels in diabetic adult human primary keratinocytes at 1.96 uM after 6 hrs by qPCR analysis; type: functional; how it was run: as §2
Keratinocyte [11] = test: Effect on growth factor related gene expression in non-diabetic adult human primary keratinocytes assessed as VEGFA mRNA levels at 1.96 uM after 6 hrs by qPCR analysis; type: functional; how it was run: as §1
Fibroblast [12] = test: Effect on adhesion molecules related gene expression in non-diabetic adult human primary fibroblasts assessed as VCAM1 mRNA levels at 1.96 uM after 6 hrs by qPCR analysis; type: functional
How it was run: (§4)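 Dermal fibroblasts from nondiabetic adult and diabetic adult donors, exposed for 6 h at 1.96 or 9.81 μM. ICAM-1 and VCAM-1 mRNA measured by standard qRT-PCR, n = 3. Fold change versus 0.1% DMSO control, SD, one-way ANOVA with Bonferroni post-test.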

Fibroblast [13] = test: Effect on adhesion molecules related gene expression in diabetic adult human primary fibroblasts assessed as VCAM1 mRNA levels at 1.96 uM after 6 hrs by qPCR analysis; type: functional; how it was run: as §4
[14] = Effect on wound healing activity in diabetic adult human primary keratinocytes assessed as upregulation of MIP1alpha protein levels at 1.96 uM after 24 hrs by bead-based suspension array analysis; type: functional; settings: Keratinocyte
Fibroblast [15] = test: Effect on growth factors related gene expression in non-diabetic adult human primary fibroblasts assessed as FGF2 mRNA levels at 9.81 uM after 6 hrs by qPCR analysis; type: functional
How it was run: (§5)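 Primary human dermal fibroblasts (young or adult nondiabetic, adult diabetic donor) were treated for 6 h against a 0.1% DMSO solvent control. RNA from 320 000 cells per sample was measured by Fluidigm Biomark high-throughput qPCR. Values are fold change relative to solvent control, from four independent experiments, with SD. One-way ANOVA with Bonferroni post-test was applied.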

Fibroblast [16] = test: Effect on antiinflammatory related gene expression in non-diabetic adult human primary fibroblasts assessed as SOCS3 mRNA levels at 9.81 uM after 6 hrs by qPCR analysis; type: functional; how it was run: as §3
Keratinocyte [17] = test: Effect on antioxidant related gene expression in diabetic adult human primary keratinocytes assessed as SOD2 mRNA levels at 1.96 uM after 6 hrs by qPCR analysis; type: functional
[18] = Upregulation of wound healing activity related soluble ICAM1 protein levels in non-diabetic adult human primary keratinocytes at 1.96 uM after 24 hrs by bead-based suspension array analysis; type: functional; settings: Keratinocyte
[19] = Effect on wound healing activity in non-diabetic adult human primary keratinocytes assessed as upregulation of IL1RA protein levels at 1.96 uM after 24 hrs by bead-based suspension array analysis; type: functional; settings: Keratinocyte
[20] = Effect on wound healing activity in non-diabetic adult human primary fibroblasts assessed as upregulation of MIF protein levels at 1.96 uM after 24 hrs by bead-based suspension array analysis; type: functional; settings: Fibroblast
Fibroblast [21] = test: Effect on growth factor related gene expression in non-diabetic young human primary fibroblasts assessed as GDF15 mRNA levels at 9.81 uM after 6 hrs by qPCR analysis; type: functional; how it was run: as §5
[22] = biological target: Ras-related C3 botulinum toxin substrate 1 (Homo sapiens) (UniProt P63000); test: Activation of Rac1 in human diabetic primary keratinocytes at 10 nM after 20 mins by immunoblot method
How it was run: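 Primary keratinocytes from a diabetic adult donor (NHK-d), exposed 20 min. Lysed in glycerol/Tris pH 7.4/NaCl/NP-40/MgCl2/PMSF buffer and cleared at 4 °C. Supernatant incubated 1 h at 4 °C with glutathione-sepharose beads carrying GST-PAK to pull down active GTP-bound Rac1. Blotted on a 13% gel, probed with anti-Rac1 (1:2.000) and detected by ECL; total Rac1 also measured. CNF1 (2 nM) positive control, n = 3.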

Fibroblast [23] = test: Effect on chemokines related gene expression in diabetic adult human primary fibroblasts assessed as CCL2 mRNA levels at 9.81 uM after 6 hrs by qPCR analysis; type: functional
Fibroblast [24] = test: Effect on pro-inflammatory related gene expression in non-diabetic adult human primary fibroblasts assessed as IL6 mRNA levels at 1.96 uM after 6 hrs by qPCR analysis; type: functional
Fibroblast [25] = test: Effect on chemokines related gene expression in diabetic adult human primary fibroblasts assessed as CCL2 mRNA levels at 1.96 uM after 6 hrs by qPCR analysis; type: functional
Keratinocyte [26] = test: Effect on chemokines related gene expression in non-diabetic adult human primary keratinocytes assessed as CXCL10 mRNA levels at 1.96 uM after 6 hrs by qPCR analysis; type: functional

Question: With C=C(C)[C@@H]1CC[C@]2(CO)CC[C@]3(C)[C@H](CC[C@@H]4[C@@]5(C)CC[C@H](O)C(C)(C)[C@@H]5CC[C@]43C)[C@@H]12 [BETULIN] as the molecule, how does the “fold change (FC)” value (Keratinocyte [1]) read?
Answer: 2.1

Question: And the “fold change (FC)” value (Keratinocyte [2])?
Answer: 1

Question: What about the “fold change (FC)” value (Keratinocyte [3]) of the same molecule?
Answer: 1.9

Question: What about the “fold change (FC)” value (Fibroblast [4]) of the same molecule?
Answer: 55

Question: And the “fold change (FC)” value (Keratinocyte [5])?
Answer: 0.8

Question: What about the “fold change (FC)” value (Fibroblast [6]) of the same molecule?
Answer: 3.2

Question: And the “fold change (FC)” value (Keratinocyte [7])?
Answer: 16.5

Question: And the “fold change (FC)” value (Keratinocyte [8])?
Answer: 5.3

Question: What about the “fold change (FC)” value (Keratinocyte [9]) of the same molecule?
Answer: 12.8

Question: What about the “fold change (FC)” value (Keratinocyte [10]) of the same molecule?
Answer: 0.8

Question: And the “fold change (FC)” value (Keratinocyte [11])?
Answer: 1.3

Question: What about the “fold change (FC)” value (Fibroblast [12]) of the same molecule?
Answer: 63

Question: What about the “fold change (FC)” value (Fibroblast [13]) of the same molecule?
Answer: 3.3

Question: And the Activity [14]?
Answer: Active

Question: And the “fold change (FC)” value (Fibroblast [15])?
Answer: 3.4

Question: What about the “fold change (FC)” value (Fibroblast [16]) of the same molecule?
Answer: 24.6

Question: And the “fold change (FC)” value (Keratinocyte [17])?
Answer: 1.1

Question: What about the Activity [18] of the same molecule?
Answer: Active

Question: And the Activity [19]?
Answer: Active

Question: What about the Activity [20] of the same molecule?
Answer: Active

Question: And the “fold change (FC)” value (Fibroblast [21])?
Answer: 5.1

Question: What about the Activity [22] of the same molecule?
Answer: Active

Question: And the “fold change (FC)” value (Fibroblast [23])?
Answer: 1.7

Question: What about the “fold change (FC)” value (Fibroblast [24]) of the same molecule?
Answer: 278

Question: What about the “fold change (FC)” value (Fibroblast [25]) of the same molecule?
Answer: 3.7

Question: And the “fold change (FC)” value (Keratinocyte [26])?
Answer: 2.9
